Measurements of several laboratories.
Sample: plasma

CN(C)C(=O)c1cc2cnc(Nc3ccc(-c4ccc5c(=O)cc(N6CCOCC6)oc5c4)cc3)nc2n1C1CCCC1.Cl
CL/F (BALB/c mouse; oral; 20 mg/kg): 43.3 mL/min/kg

Cc1ncsc1-c1ccc([C@H](C)NC(=O)[C@@H]2C[C@@H](O)CN2C(=O)[C@@H](NC(=O)CCc2ccc(C#Cc3ccc(C(=O)NCCCn4cc(-c5ccc6c(c5)CCN6C(=O)Cc5cccc(OC(F)(F)F)c5)c5c(N)ncnc54)cc3)cn2)C(C)(C)C)cc1
clearance (male C57BL/6 mouse; intravenous; 1 mg/kg): 2.5 mL/min/kg

Cc1ccc(OCC(=O)N[C@@H](Cc2c[nH]c3ccccc23)C(=O)OC(C)C)cc1
clearance (male Sprague-Dawley mouse; oral; 20 mg/kg): 32.3 mL/min/kg

O=C1CCC(N2Cc3cc(CO)c(F)cc3C2=O)C(=O)N1 (centres unmarked)
C0 (male CD-1 mouse; intravenous; 1 mg/kg): 2190 ng/mL

CCOC(=O)C1=C(CN2CCC[C@@H]2C(=O)Nc2ccc(B(O)O)cc2)NC(c2nccs2)=N[C@H]1c1ccc(F)cc1Br
C0 (CD-1 mouse; intravenous; 2 mg/kg): 2160 ng/mL

COc1ccc(N(Cc2csc(-c3ccccc3)n2)C(=O)CCCCCC(=O)NO)cc1
Tmax (female Sprague-Dawley rat; oral; 30 mg/kg): 1 h

C[C@H]1Oc2cc(cnc2N)-c2c(nn(C)c2C#N)CN(C)C(=O)c2ccc(F)cc21
Tmax (male Sprague-Dawley rat; oral; 10 mg/kg; single dose): 1.36 h

OCc1ccc(-c2nn(Cc3ccccc3)c3ccccc23)o1
C0 (male CD-1 mouse; intravenous; 5 mg/kg): 5100 ng/mL

OCc1nc2ccc(NCc3ccc(C(F)(F)F)cc3)cc2[nH]1
CL/F (male BALB/c mouse; intravenous; 1 mg/kg): 61.7 mL/min/kg

NCc1cc2c(cc1F)C(=O)N(C1CCC(=O)NC1=O)C2 (centres unmarked)
C0 (male CD-1 mouse; intravenous; 1 mg/kg): 2000 ng/mL

Cc1ncsc1-c1ccc([C@H](CC(=O)N2CCN(c3ccc(C#Cc4ccc(C(=O)N5CCC(n6cc(-c7ccc8c(c7)CCN8C(=O)Cc7cccc(OC(F)(F)F)c7)c7c(N)ncnc76)CC5)cc4)cn3)CC2)NC(=O)[C@@H]2C[C@@H](O)CN2C(=O)[C@@H](NC(=O)C2(F)CC2)C(C)(C)C)cc1
clearance (male C57BL/6 mouse; intravenous; 1 mg/kg): 2.3 mL/min/kg

COc1cc(-c2cc(C(C)=O)n3ccccc23)c(OC)cc1Cn1ccnc1
Tmax (male Sprague-Dawley rat; intravenous; 5 mg/kg): 0.016 h

NCc1ccc(-c2nn(Cc3ccccc3)c3ccccc23)o1
C0 (male CD-1 mouse; intravenous; 5 mg/kg): 1520 ng/mL

C=CCn1c(=O)c2cnc(Nc3ccc(N4CCN(C)CC4)cc3)nc2n1-c1ccc2c(n1)[C@@](O)(CC)CC2
Cmax (dog; oral; 10 mg/kg): 2100 nM
